Assay results: ChEMBL document CHEMBL1221342, “Synthesis and in vitro antitumor activity of new 4,5-dihydropyrazole derivatives” (Bioorg Med Chem, 2010)

Assays:
Format in all cases: functional
[1] = system: CCRF-CEM; assay: Growth inhibition of human CCRF-CEM cells after 48 hrs by SRB assay
Method in brief: (§1)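 NCI 60-cell-line screen. Cells grown in RPMI1640 with 5% fetal calf serum and 2 mM L-glutamine, with inoculum density set by cell line. Preincubated 24 h, then given compound in DMSO at 10^-4 to 10^-8 M (five 10-fold steps) for 48 h continuous exposure. Growth measured by SRB protein assay. GI50, TGI and LC50 reported as –log molar.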

[2] = system: HL-60(TB); assay: Growth inhibition of human HL-60(TB) cells after 48 hrs by SRB assay; conditions: HL-60, 48 h
Method in brief: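 NCI 60-cell-line screen: cells grown in RPMI1640 with 5% fetal calf serum and 2 mM L-glutamine, preincubated 24 h, then exposed to compound in DMSO at five concentrations (10^-4 to 10^-8 M) for 48 h continuous exposure. Growth estimated by sulforhodamine B protein assay; reported as pGI50 (-log molar concentration inhibiting net cell growth by 50%).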

[3] = Growth inhibition of human […] cells after 48 hrs by SRB assay; method in brief: as §1
[4] = system: SR; assay: Growth inhibition of human SR cells after 48 hrs by SRB assay; method in brief: as §1
[5] = system: EKVX; assay: Growth inhibition of human EKVX cells after 48 hrs by SRB assay; method in brief: as §1
[6] = system: HOP-62; assay: Growth inhibition of human HOP62 cells after 48 hrs by SRB assay; conditions: HOP-62, 48 h; method in brief: as §1
[7] = system: NCI-H460; assay: Growth inhibition of human NCI-H460 cells after 48 hrs by SRB assay; conditions: NCI-H460, 48 h; method in brief: as §1
[8] = system: NCI-H522; assay: Growth inhibition of human NCI-H522 cells after 48 hrs by SRB assay; conditions: NCI-H522, 48 h; method in brief: as §1
[9] = system: HCT-15; assay: Growth inhibition of human HCT15 cells after 48 hrs by SRB assay; conditions: HCT-15, 48 h; method in brief: as §1
[10] = system: HT-29; assay: Growth inhibition of human HT-29 cells after 48 hrs by SRB assay; conditions: HT-29, 48 h; method in brief: as §1
[11] = system: KM12; assay: Growth inhibition of human KM12 cells after 48 hrs by SRB assay; conditions: KM12, 48 h; method in brief: as §1
[12] = system: SW-620; assay: Growth inhibition of human SW620 cells after 48 hrs by SRB assay; conditions: SW-620, 48 h; method in brief: as §1
[13] = system: SF-268; assay: Growth inhibition of human SF268 cells after 48 hrs by SRB assay; conditions: SF-268, 48 h; method in brief: as §1
[14] = system: SF-539; assay: Growth inhibition of human SF539 cells after 48 hrs by SRB assay; conditions: SF-539, 48 h; method in brief: as §1
[15] = system: SNB-75; assay: Growth inhibition of human SNB75 cells after 48 hrs by SRB assay; conditions: SNB-75, 48 h; method in brief: as §1
[16] = system: Malme-3M; assay: Growth inhibition of human MALME-3M cells after 48 hrs by SRB assay; method in brief: as §1
[17] = system: M14; assay: Growth inhibition of human M14 cells after 48 hrs by SRB assay; conditions: M14, 48 h; method in brief: as §1
[18] = system: SK-MEL-2; assay: Growth inhibition of human SK-MEL-2 cells after 48 hrs by SRB assay; conditions: SK-MEL-2, 48 h; method in brief: as §1
[19] = system: MDA-MB-435; assay: Growth inhibition of human MDA-MB-435 cells after 48 hrs by SRB assay; conditions: MDA-MB-435, 48 h; method in brief: as §1
[20] = system: SK-MEL-28; assay: Growth inhibition of human SK-MEL-28 cells after 48 hrs by SRB assay; conditions: SK-MEL-28, 48 h; method in brief: as §1
[21] = system: SK-MEL-5; assay: Growth inhibition of human SK-MEL-5 cells after 48 hrs by SRB assay; conditions: SK-MEL-5, 48 h; method in brief: as §1
[22] = system: IGROV-1; assay: Growth inhibition of human IGROV1 cells after 48 hrs by SRB assay; conditions: IGROV-1, 48 h; method in brief: as §1
[23] = system: OVCAR-3; assay: Growth inhibition of human OVCAR-3 cells after 48 hrs by SRB assay; conditions: OVCAR-3, 48 h; method in brief: as §1
[24] = system: OVCAR-8; assay: Growth inhibition of human OVCAR8 cells after 48 hrs by SRB assay; conditions: OVCAR-8, 48 h; method in brief: as §1
[25] = system: NCI/ADR-RES; assay: Growth inhibition of human NCI/ADR-RES cells after 48 hrs by SRB assay; method in brief: as §1
[26] = system: SK-OV-3; assay: Growth inhibition of human SKOV3 cells after 48 hrs by SRB assay; conditions: SK-OV-3, 48 h; method in brief: as §1
[27] = system: 786-0; assay: Growth inhibition of human 786-0 cells after 48 hrs by SRB assay; conditions: 786-0, 48 h; method in brief: as §1
[28] = system: A498; assay: Growth inhibition of human A498 cells after 48 hrs by SRB assay; conditions: A498, 48 h; method in brief: as §1
[29] = system: CAKI-1; assay: Growth inhibition of human Caki1 cells after 48 hrs by SRB assay; conditions: CAKI-1, 48 h; method in brief: as §1
[30] = system: RXF 393; assay: Growth inhibition of human RXF393 cells after 48 hrs by SRB assay; conditions: RXF 393, 48 h; method in brief: as §1
[31] = system: TK-10; assay: Growth inhibition of human TK10 cells after 48 hrs by SRB assay; conditions: TK-10, 48 h; method in brief: as §1
[32] = system: UO-31; assay: Growth inhibition of human UO31 cells after 48 hrs by SRB assay; conditions: UO-31, 48 h; method in brief: as §1
[33] = system: DU-145; assay: Growth inhibition of human DU145 cells after 48 hrs by SRB assay; conditions: DU-145, 48 h; method in brief: as §1
[34] = Growth inhibition of human Hs 578T cells after 48 hrs by SRB assay; method in brief: as §1
[35] = system: BT-549; assay: Growth inhibition of human BT549 cells after 48 hrs by SRB assay; conditions: BT-549, 48 h; method in brief: as §1
[36] = system: T47D; assay: Growth inhibition of human T47D cells after 48 hrs by SRB assay; method in brief: as §1

COc1ccc(/C=C\c2cc(OC)c(OC)c(OC)c2)cc1O [COMBRETASTATIN A4]
GI50 [1]: 100 nM
TGI ([1]; read-out: pTGI (converted)): 5010 nM
GI50 [2]: 31.6 nM
TGI ([2]; read-out: pTGI (converted)): 63.1 nM
GI50 [3]: 158 nM
TGI ([3]; read-out: pTGI (converted)): 6310 nM
GI50 [4]: 126 nM
TGI ([4]; read-out: pTGI (converted)): 79400 nM
GI50 [5]: 398 nM
TGI ([5]; read-out: pTGI (converted)): 79400 nM
GI50 [6]: 200 nM
TGI ([6]; read-out: pTGI (converted)): 2510 nM
GI50 [7]: 31.6 nM
TGI ([7]; read-out: pTGI (converted)): 63100 nM
GI50 [8]: 31.6 nM
TGI ([8]; read-out: pTGI (converted)): 3980 nM
GI50 [9]: 31.6 nM
TGI ([9]; read-out: pTGI (converted)): 10000 nM
GI50 [10]: 631 nM
TGI ([10]; read-out: pTGI (converted)): 6310 nM
GI50 [11]: 50.1 nM
TGI ([11]; read-out: pTGI (converted)): 794 nM
GI50 [12]: 31.6 nM
TGI ([12]; read-out: pTGI (converted)): 79400 nM
GI50 [13]: 126 nM
TGI ([13]; read-out: pTGI (converted)): 50100 nM
GI50 [14]: 39.8 nM
TGI ([14]; read-out: pTGI (converted)): 200 nM
GI50 [15]: 794 nM
TGI ([15]; read-out: pTGI (converted)): 25100 nM
GI50 [16]: 501 nM
TGI ([16]; read-out: pTGI (converted)): 79400 nM
GI50 [17]: 158 nM
TGI ([17]; read-out: pTGI (converted)): 251 nM
GI50 [18]: 7940 nM
TGI ([18]; read-out: pTGI (converted)): 79400 nM
GI50 [19]: 31.6 nM
TGI ([19]; read-out: pTGI (converted)): 79.4 nM
GI50 [20]: 3160 nM
TGI ([20]; read-out: pTGI (converted)): 50100 nM
GI50 [21]: 10 nM
TGI ([21]; read-out: pTGI (converted)): 10 nM
GI50 [22]: 63.1 nM
TGI ([22]; read-out: pTGI (converted)): 63100 nM
GI50 [23]: 39.8 nM
TGI ([23]; read-out: pTGI (converted)): 158 nM
GI50 [24]: 39.8 nM
TGI ([24]; read-out: pTGI (converted)): 39800 nM
GI50 [25]: 63.1 nM
TGI ([25]; read-out: pTGI (converted)): 398 nM
GI50 [26]: 31600 nM
TGI ([26]; read-out: pTGI (converted)): > 100000 nM
GI50 [27]: 19.9 nM
TGI ([27]; read-out: pTGI (converted)): 25100 nM
GI50 [28]: 50.1 nM
TGI ([28]; read-out: pTGI (converted)): 794 nM
GI50 [29]: 39.8 nM
TGI ([29]; read-out: pTGI (converted)): 15800 nM
GI50 [30]: 1000 nM
TGI ([30]; read-out: pTGI (converted)): 79400 nM
GI50 [31]: 631 nM
TGI ([31]; read-out: pTGI (converted)): 3980 nM
GI50 [32]: 200 nM
TGI ([32]; read-out: pTGI (converted)): 50100 nM
GI50 [33]: 10 nM
TGI ([33]; read-out: pTGI (converted)): > 100000 nM
GI50 [34]: 158 nM
TGI ([34]; read-out: pTGI (converted)): 7940 nM
GI50 [35]: 10 nM
TGI ([35]; read-out: pTGI (converted)): 2000 nM
GI50 [36]: 50100 nM
TGI ([36]; read-out: pTGI (converted)): > 100000 nM
